Data taken from ChEMBL document CHEMBL4152283, “Discovery of potent and novel smoothened antagonists via structure-based virtual screening and biological assays” (Eur J Med Chem, 2018).
Calls of active or inactive are those of the source. The calls are words filed in the database; no cut-off is given here.

Key:
[1] = target: Protein smoothened (Mus musculus, UniProt P56726); experiment: Antagonist activity at Smo receptor in mouse NIH/3T3 cells harboring GRE-Luc assessed as inhibition of SAG-induced Hh signaling pathway co-incubated with SAG measured after 48 hrs by luciferase reporter gene assay
Sequence of Protein smoothened (Mus musculus, UniProt P56726) (P56726 whole entry): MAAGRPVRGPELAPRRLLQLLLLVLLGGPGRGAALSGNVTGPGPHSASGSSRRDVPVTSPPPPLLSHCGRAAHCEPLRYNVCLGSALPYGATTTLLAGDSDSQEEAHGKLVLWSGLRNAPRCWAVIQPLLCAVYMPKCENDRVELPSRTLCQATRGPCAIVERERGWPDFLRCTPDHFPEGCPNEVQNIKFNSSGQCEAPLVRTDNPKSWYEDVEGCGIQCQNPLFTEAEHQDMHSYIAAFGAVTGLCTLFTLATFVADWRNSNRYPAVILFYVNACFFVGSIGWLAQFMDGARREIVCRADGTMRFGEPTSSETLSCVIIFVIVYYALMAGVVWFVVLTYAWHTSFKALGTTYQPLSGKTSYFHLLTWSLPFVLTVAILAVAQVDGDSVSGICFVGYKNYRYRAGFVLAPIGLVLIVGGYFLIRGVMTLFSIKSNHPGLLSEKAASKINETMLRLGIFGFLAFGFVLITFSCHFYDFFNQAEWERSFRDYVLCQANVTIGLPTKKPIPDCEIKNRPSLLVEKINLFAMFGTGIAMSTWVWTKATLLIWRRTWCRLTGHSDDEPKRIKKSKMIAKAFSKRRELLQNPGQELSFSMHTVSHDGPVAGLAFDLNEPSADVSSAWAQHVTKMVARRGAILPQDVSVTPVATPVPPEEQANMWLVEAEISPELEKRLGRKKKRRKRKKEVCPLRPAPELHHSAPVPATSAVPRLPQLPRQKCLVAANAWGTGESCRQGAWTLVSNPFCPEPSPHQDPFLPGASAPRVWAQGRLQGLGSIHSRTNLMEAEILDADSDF

[2] = target: T1, Protein smoothened (Homo sapiens, UniProt Q99835); experiment: Antagonist activity at Smo receptor (unknown origin); type: functional
T1 sequence (Q99835 whole entry): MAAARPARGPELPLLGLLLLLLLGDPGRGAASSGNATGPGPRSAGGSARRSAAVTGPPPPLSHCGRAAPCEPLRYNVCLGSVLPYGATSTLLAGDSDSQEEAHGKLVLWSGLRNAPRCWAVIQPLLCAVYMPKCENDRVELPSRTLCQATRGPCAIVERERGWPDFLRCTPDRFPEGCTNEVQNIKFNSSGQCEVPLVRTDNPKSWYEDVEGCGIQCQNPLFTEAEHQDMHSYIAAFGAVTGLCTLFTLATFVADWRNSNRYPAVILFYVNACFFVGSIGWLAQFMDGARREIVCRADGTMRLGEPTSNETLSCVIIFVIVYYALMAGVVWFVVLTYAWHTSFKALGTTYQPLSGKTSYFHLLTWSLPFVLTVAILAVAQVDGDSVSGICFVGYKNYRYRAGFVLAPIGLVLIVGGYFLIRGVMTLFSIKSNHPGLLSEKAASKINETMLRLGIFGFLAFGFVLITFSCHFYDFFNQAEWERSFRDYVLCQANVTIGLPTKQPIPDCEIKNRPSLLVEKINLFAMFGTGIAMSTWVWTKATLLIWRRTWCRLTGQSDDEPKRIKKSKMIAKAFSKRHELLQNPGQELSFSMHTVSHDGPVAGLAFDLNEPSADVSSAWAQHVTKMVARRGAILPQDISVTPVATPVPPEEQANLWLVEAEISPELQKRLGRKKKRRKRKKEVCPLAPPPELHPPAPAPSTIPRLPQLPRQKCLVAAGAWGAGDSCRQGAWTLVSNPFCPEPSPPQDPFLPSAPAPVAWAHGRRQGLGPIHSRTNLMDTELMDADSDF

[3] = target: T1, Protein smoothened; experiment: Displacement of BODIPY-Cyclopamine from human HA-tagged Smo receptor expressed in human U2OS cells at 3 to 1000 nM by DAPI staining based fluorescence microscopic method; type: cell-based
How it was run: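 Puromycin-selected U2OS clone expressing HA-tagged human Smo, seeded 10,000 cells/well in 10% serum DMEM and cultured 48 h at 37 °C. Cells fixed in 4% PFA for 20 min, DAPI (5 µg/mL) for 10 min, PBS washes, then 2 h at room temperature with 100 nM BODIPY-cyclopamine plus serially diluted compound. PBST washes, automated high-content fluorescence imaging, data normalized to GDC-0449. Sigmoidal fit for IC50. Ki by Cheng-Prusoff using probe Kd 255 ± 57 nM.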

Q: With Cc1ccc(NCc2cccn2-c2nnc(N3CCC(C(=O)NC4CCCC4)CC3)s2)cc1 as the compound, how does the IC50 [1] read?
A: The IC50 was 0.53 µM.

Q: Which IC50 [1] does the source give for Cc1ccc(NCc2cccn2-c2nnc(N3CCC(C(=O)NC4CCCCC4C)CC3)s2)cn1 (stereo not given) here?
A: Its IC50 is 0.24 µM.

Q: With Cc1ccc(-c2cc3c(N4CCC(C(=O)NC(C)c5ccccc5)CC4)nccn3n2)cc1C (stereo not given) as the compound, how does the IC50 [1] read?
A: The IC50 was 4.6 µM.

Q: Cc1ccc(NCc2cccn2-c2nnc(N3CCC(C(=O)NCC(C)(C)O)CC3)s2)cc1 was tested. Which IC50 [1] did it give?
A: The IC50 was 4.3 µM.

Q: How did the IC50 [1] turn out when Cc1ccc(NCc2cccn2-c2nnc(N3CCC(C(=O)NCC4CC4)CC3)s2)cc1 was run?
A: The IC50 was 1.7 µM.

Q: For Cc1ccc(NCc2cccn2-c2nnc(N3CCC(C(=O)N4CCCC4)CC3)s2)cc1, which IC50 [1] is on record?
A: The IC50 was 4.3 µM.

Q: For Cc1ccc(NCc2cccn2-c2nnc(N3CCC(C(=O)N4CCC(O)C4)CC3)s2)cc1 (stereo not given), which IC50 [1] is on record?
A: Its IC50 is 7.6 µM.

Q: For O=C(Nc1ccc(N2CCN(Cc3ccccc3O)CC2)nc1)c1ccccc1C(F)(F)F, which IC50 [1] is on record?
A: Its IC50 is 2.4 µM.

Q: With COc1cc(C(=O)NC(=N)Nc2cccc(NC(=O)c3ccc(-c4ccccc4)cc3)c2)cc(OC)c1OC as the compound, how does the IC50 [2] read?
A: Its IC50 is 0.01 µM.

Q: COc1cccc2c1OC1(C)CC2NC(=O)N1c1cccc(C(=O)N2CCN(c3ccccc3F)CC2)c1 (stereo not given) was tested. Which IC50 [1] did it give?
A: The IC50 was over 10 µM.

Q: COc1ccc(-n2nc(C(=O)NCC(=O)Nc3nc4ccccc4s3)c3ccccc3c2=O)cc1 was tested. Which IC50 [1] did it give?
A: The IC50 was over 10 µM.

Q: Which IC50 [1] does the source give for Cc1ccc(NC(=O)CSc2nc3ccc(NC(=O)c4ccccc4Cl)cc3s2)cc1Cl here?
A: The IC50 was over 10 µM.

Q: For O=C1CC(NC2CCN(c3ccc(C(F)(F)F)cn3)CC2)C(=O)N1c1ccc(F)cc1 (stereo not given), which IC50 [1] is on record?
A: The IC50 was over 10 µM.

Q: Cc1ccc(NCc2cccn2-c2nnc(N3CCC(C(=O)NC4CCCCC4)CC3)s2)cc1 was tested. Which IC50 [1] did it give?
A: The IC50 was 0.66 µM.

Q: How did the IC50 [1] turn out when O=C(Nc1cccc(N2CCCN(Cc3ccc(F)c(F)c3)C2=O)c1)OCc1ccccc1 was run?
A: The IC50 was 1.2 µM.

Q: O=C(CSc1nnc(CNC(=O)c2cccs2)n1-c1ccccc1)Nc1nc2ccccc2s1 was tested. Which IC50 [1] did it give?
A: Its IC50 is over 10 µM.

Q: How did the IC50 [1] turn out when CC(C)c1ccc(NC(=O)c2cc(S(=O)(=O)N3CCN(c4ccccc4F)CC3)ccc2F)cc1 was run?
A: The IC50 was over 10 µM.

Q: Which IC50 [1] does the source give for CCn1cc(C(=O)O)c(=O)c2cc(F)c(N3CCN(C(=S)NC(=O)Cc4ccc(Cl)cc4)CC3)cc21 here?
A: The IC50 was over 10 µM.

Q: Which IC50 [1] does the source give for Cc1ccc(NCc2cccn2-c2nnc(N3CCC(C(=O)NC4CC4)CC3)s2)cc1 here?
A: The IC50 was 4.2 µM.

Q: For COc1ccc2[nH]cc(CCNC(=O)c3ccccc3NC(=O)c3nsc4ccccc34)c2c1, which IC50 [1] is on record?
A: The IC50 was over 10 µM.

Q: Which results are given for Cc1ccc(NCc2cccn2-c2nnc(N3CCC(C(=O)NC4CCCCC4C)CC3)s2)cc1 (stereo not given)?
A: IC50 [1]: 0.047 µM; inhibition [3]: Active

Q: CC1CCN(C(C)CNC(=O)c2ccc3c(c2)NC(=O)C(CS(=O)(=O)Cc2ccc(F)cc2Cl)N3)CC1 (stereo not given) was tested. Which IC50 [1] did it give?
A: The IC50 was over 10 µM.

Q: With Cc1c(C(=O)NC2CCCCC2)sc2ncn(CC(=O)Nc3cccc(C(F)(F)F)c3)c(=O)c12 as the compound, how does the IC50 [1] read?
A: The IC50 was over 10 µM.

Q: Cc1ccc(NCc2cccn2-c2nnc(N3CCC(C(=O)NCC(C)C)CC3)s2)cc1 was tested. Which IC50 [1] did it give?
A: The IC50 was 1.1 µM.

Q: With COc1cc(F)ccc1S(=O)(=O)NCCNc1nc(-c2ccc(F)cc2)nc2ccccc12 as the compound, how does the IC50 [1] read?
A: Its IC50 is over 10 µM.

Q: Which IC50 [1] does the source give for CCC(Sc1nnc2c(=O)n(-c3ccc(C)c(C)c3)ccn12)C(=O)Nc1ccccc1C (stereo not given) here?
A: The IC50 was over 10 µM.

Q: Which IC50 [1] does the source give for COc1ccc(Cl)cc1NC(=O)c1ccc(-n2nc(OCc3cccc(F)c3)ccc2=O)cc1 here?
A: The IC50 was over 10 µM.

Q: Cc1cccc(CNC(=O)Cc2cccc(N(Cc3ccccc3)C(=O)c3ccc(C#N)cc3)c2)c1 was tested. Which IC50 [1] did it give?
A: The IC50 was over 10 µM.

Q: Which IC50 [1] does the source give for CC1Cc2ccccc2N1C(=O)c1ccc(=O)n(CCC(=O)N2CCN(c3ccccc3)CC2)n1 (stereo not given) here?
A: Its IC50 is 3 µM.

Q: For Cc1oc(-c2cccc(Cl)c2)nc1CN1CCC(C(=O)NC2CCCc3ccccc32)CC1 (stereo not given), which IC50 [1] is on record?
A: Its IC50 is 0.95 µM.

Q: Cc1ccc(NCc2cccn2-c2nnc(N3CCC(C(=O)NC4CCCCC4C)CC3)s2)nc1 (stereo not given) was tested. Which IC50 [1] did it give?
A: Its IC50 is 0.058 µM.

Q: For Cc1ccc(NCc2cccn2-c2nnc(N3CCC(C(=O)NC(C)C)CC3)s2)cc1, which IC50 [1] is on record?
A: The IC50 was 1.2 µM.

Q: With CN(C(=O)Cn1c(=O)n(CCCC(=O)NCc2ccccc2)c(=O)c2sccc21)c1ccccc1 as the compound, how does the IC50 [1] read?
A: Its IC50 is over 10 µM.

Q: For CCNC(=O)C1CCN(c2nnc(-n3cccc3CNc3ccc(C)cc3)s2)CC1, which IC50 [1] is on record?
A: The IC50 was 5.2 µM.
